Test [1] concerns the target T1, Polyunsaturated fatty acid 5-lipoxygenase (Mus musculus, UniProt P48999).
T1 sequence (P48999 whole entry): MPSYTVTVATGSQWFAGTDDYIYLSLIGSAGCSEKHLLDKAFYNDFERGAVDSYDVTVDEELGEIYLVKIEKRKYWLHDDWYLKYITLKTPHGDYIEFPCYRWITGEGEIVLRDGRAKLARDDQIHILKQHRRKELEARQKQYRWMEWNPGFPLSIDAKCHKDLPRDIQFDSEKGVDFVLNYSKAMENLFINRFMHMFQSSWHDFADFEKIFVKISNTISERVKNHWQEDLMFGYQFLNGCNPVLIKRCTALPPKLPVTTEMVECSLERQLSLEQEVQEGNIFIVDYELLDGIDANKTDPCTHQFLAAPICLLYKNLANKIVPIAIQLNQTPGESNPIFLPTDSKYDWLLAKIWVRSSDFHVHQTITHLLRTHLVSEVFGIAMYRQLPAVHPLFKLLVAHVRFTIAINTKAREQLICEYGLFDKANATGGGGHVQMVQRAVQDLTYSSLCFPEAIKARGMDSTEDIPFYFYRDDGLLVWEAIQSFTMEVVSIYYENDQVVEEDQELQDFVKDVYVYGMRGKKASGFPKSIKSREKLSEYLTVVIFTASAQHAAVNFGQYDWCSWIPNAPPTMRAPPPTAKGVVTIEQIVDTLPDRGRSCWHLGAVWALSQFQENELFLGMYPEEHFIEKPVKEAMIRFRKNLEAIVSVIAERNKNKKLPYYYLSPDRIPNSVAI
The test is described as follows: Inhibition of 5-lipoxygenase from mouse macrophage. The procedure, abridged: (§1)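 Plasma-free cultures of murine peritoneal macrophages. Inhibition of LTC4 synthesis (5-LO product) measured, with PGE2 also monitored. IC50 from iterative four-parameter curve fit. Data reported as mean ± SE with the number of determinations; where only two runs were made, both values are given.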

The target of test [2] is T2, Polyunsaturated fatty acid 5-lipoxygenase (Homo sapiens, UniProt P09917).
T2 sequence (P09917 whole entry): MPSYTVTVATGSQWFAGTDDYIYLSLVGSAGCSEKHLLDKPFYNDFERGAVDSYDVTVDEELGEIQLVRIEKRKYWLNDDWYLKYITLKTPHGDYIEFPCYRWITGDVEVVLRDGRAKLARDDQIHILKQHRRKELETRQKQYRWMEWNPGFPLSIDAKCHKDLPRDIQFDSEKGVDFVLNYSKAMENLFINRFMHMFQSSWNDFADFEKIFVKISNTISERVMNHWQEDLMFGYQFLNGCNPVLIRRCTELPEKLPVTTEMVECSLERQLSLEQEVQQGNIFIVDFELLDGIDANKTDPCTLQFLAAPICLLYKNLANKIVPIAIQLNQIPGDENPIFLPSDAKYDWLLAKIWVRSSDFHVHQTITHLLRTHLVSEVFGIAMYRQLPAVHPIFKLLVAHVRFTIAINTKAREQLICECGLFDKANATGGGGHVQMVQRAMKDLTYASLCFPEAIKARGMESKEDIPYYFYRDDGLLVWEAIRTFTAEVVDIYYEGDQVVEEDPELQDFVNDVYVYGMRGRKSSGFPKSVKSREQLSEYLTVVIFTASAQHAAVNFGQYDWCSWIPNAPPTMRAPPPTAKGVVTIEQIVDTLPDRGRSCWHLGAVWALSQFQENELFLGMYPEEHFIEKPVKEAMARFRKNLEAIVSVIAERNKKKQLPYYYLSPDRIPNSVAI
The test is described as follows: Inhibitory concentration against 5-lipoxygenase from human whole blood. The class given is tissue-based. In a few lines:
(§2)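 Eicosanoid generation measured to assess 5-LO inhibition. IC50 from iterative four-parameter curve fit. Data reported as mean ± SE with the number of determinations; where only two runs were made, both values are given.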

Test [3] deals with T1, Polyunsaturated fatty acid 5-lipoxygenase. Briefly: Inhibitory concentration against 5-lipoxygenase from mouse macrophage. The procedure, abridged: as §1
In test [4] the target is T2, Polyunsaturated fatty acid 5-lipoxygenase. Briefly: Inhibition of 5-lipoxygenase from human whole blood. The format is tissue-based. In a few lines:
as §2

Molecule `CC[C@](COC)(OC)c1cc(F)cc(OCc2ccc3c(ccc(=O)n3C)c2)c1` gave an IC50 in test [1] of 45 nM.

On to `CC[C@@](COC)(OC)c1cc(F)cc(OCc2ccc3c(ccc(=O)n3C)c2)c1`, for which the IC50 amounted to 520 nM in test [2] and 48 nM in test [1].

Turning to `COC1(c2nccs2)CCc2ccc(OCc3ccc4ccccc4c3)cc21` (single isomer, unassigned; (-)), the IC50 in test [3] is 1250 nM.

In test [4], `COC1(c2cc(F)cc(OCc3ccc4c(ccc(=O)n4C)c3)c2)CCOCC1` [ZD-2138] displayed an IC50 of 27 nM.

One may read the IC50 as the concentration needed to halve the response being measured.

The values are drawn from ChEMBL document CHEMBL1127840, “Conformational analysis of 5-lipoxygenase inhibitors: role of the substituents in chiral recognition and on the active conformations of the (methoxyalkyl)thiazole and methoxytetrahydropyran series” (J Med Chem, 1994).
